Tests used:
Type in all cases: functional
HCT-116 = assay: Growth inhibition of human HCT116 cells after 48 hrs by sulforhodamine B assay; details: HCT-116, 48 h
TK-10 = assay: Growth inhibition of human TK10 cells after 48 hrs by sulforhodamine B assay; details: TK-10, 48 h
[1] = Growth inhibition of human Hs 578T cells after 48 hrs by sulforhodamine B assay
K562 = assay: Growth inhibition of human K562 cells after 48 hrs by sulforhodamine B assay; details: K562, 48 h
BT-549 = assay: Growth inhibition of human BT549 cells after 48 hrs by sulforhodamine B assay; details: BT-549, 48 h
SW-620 = assay: Growth inhibition of human SW620 cells after 48 hrs by sulforhodamine B assay; details: SW-620, 48 h
OVCAR-3 = assay: Growth inhibition of human OVCAR3 cells after 48 hrs by sulforhodamine B assay; details: OVCAR-3, 48 h
MDA-MB-435 = assay: Growth inhibition of human MDA-MB-435 cells after 48 hrs by sulforhodamine B assay; details: MDA-MB-435, 48 h
LOX IMVI = assay: Growth inhibition of human LOXIMVI cells after 48 hrs by sulforhodamine B assay
SK-MEL-28 = assay: Growth inhibition of human SK-MEL-28 cells after 48 hrs by sulforhodamine B assay; details: SK-MEL-28, 48 h
UACC-257 = assay: Growth inhibition of human UACC257 cells after 48 hrs by sulforhodamine B assay; details: UACC-257, 48 h
U-251 = assay: Growth inhibition of human U251 cells after 48 hrs by sulforhodamine B assay; details: U-251, 48 h
ACHN = assay: Growth inhibition of human ACHN cells after 48 hrs by sulforhodamine B assay
EKVX = assay: Growth inhibition of human EKVX cells after 48 hrs by sulforhodamine B assay
CAKI-1 = assay: Growth inhibition of human Caki1 cells after 48 hrs by sulforhodamine B assay; details: CAKI-1, 48 h
RPMI-8226 = assay: Growth inhibition of human RPMI8226 cells after 48 hrs by sulforhodamine B assay; details: RPMI-8226, 48 h
HT-29 = assay: Growth inhibition of human HT-29 cells after 48 hrs by sulforhodamine B assay; details: HT-29, 48 h
HCC 2998 = assay: Growth inhibition of human HCC2998 cells after 48 hrs by sulforhodamine B assay; details: HCC 2998, 48 h
OVCAR-4 = assay: Growth inhibition of human OVCAR4 cells after 48 hrs by sulforhodamine B assay; details: OVCAR-4, 48 h
NCI-H522 = assay: Growth inhibition of human NCI-H522 cells after 48 hrs by sulforhodamine B assay; details: NCI-H522, 48 h
SK-MEL-2 = assay: Growth inhibition of human SK-MEL-2 cells after 48 hrs by sulforhodamine B assay; details: SK-MEL-2, 48 h
NCI-H226 = assay: Growth inhibition of human NCI-H226 cells after 48 hrs by sulforhodamine B assay; details: NCI-H226, 48 h
UO-31 = assay: Growth inhibition of human UO31 cells after 48 hrs by sulforhodamine B assay; details: UO-31, 48 h
A498 = assay: Growth inhibition of human A498 cells after 48 hrs by sulforhodamine B assay; details: A498, 48 h
COLO 205 = assay: Growth inhibition of human COLO205 cells after 48 hrs by sulforhodamine B assay; details: COLO 205, 48 h
SF-268 = assay: Growth inhibition of human SF268 cells after 48 hrs by sulforhodamine B assay; details: SF-268, 48 h
HL-60(TB) = assay: Growth inhibition of human HL-60(TB) cells after 48 hrs by sulforhodamine B assay; details: HL-60, 48 h
Summary of the method: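 Run in the NCI 60 cell-line screen as the full 5-dose assay that follows initial single-dose testing; GI50 is read from the dose series.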

M14 = assay: Growth inhibition of human M14 cells after 48 hrs by sulforhodamine B assay; details: M14, 48 h
MOLT-4 = assay: Growth inhibition of human MOLT4 cells after 48 hrs by sulforhodamine B assay; details: MOLT-4, 48 h
NCI/ADR-RES = assay: Growth inhibition of human NCI/ADR-RES cells after 48 hrs by sulforhodamine B assay
SF-539 = assay: Growth inhibition of human SF539 cells after 48 hrs by sulforhodamine B assay; details: SF-539, 48 h
MDA-MB-468 = assay: Growth inhibition of human MDA-MB-468 cells after 48 hrs by sulforhodamine B assay; details: MDA-MB-468, 48 h
[2] = read-out: pLC50 (the source's name) (converted)

Compound COc1cc(/C=C/c2ccc3c(c2)C[C@@H]2C(C)(C)[C@H](O)CC[C@@]2(C)O3)cc(O)c1C/C=C(\C)CCC=C(C)C has a GI50 (HCT-116) of 7.76 µM, an LC50 (HCT-116) of 45.7 µM and a TGI (HCT-116; read-out: pTGI (converted)) of 20.4 µM. The GI50 (TK-10) was 29.5 µM, the LC50 (TK-10) was greater than 100 µM and the TGI (TK-10; read-out: pTGI (converted)) was 79.4 µM. It also gave a GI50 [1] of 8.71 µM, a CC50 [1, 2] greater than 100 µM and a TGI ([1]; read-out: pTGI (converted)) of 93.3 µM. It also gave a GI50 (K562) of 5.5 µM, an LC50 (K562) greater than 100 µM and a TGI (K562; read-out: pTGI (converted)) of 33.9 µM. For the same compound, the GI50 (BT-549) was 5.01 µM, the LC50 (BT-549) was 49 µM and the TGI (BT-549; read-out: pTGI (converted)) was 17.8 µM. For the same compound, the GI50 (SW-620) was 11.7 µM, the LC50 (SW-620) was 53.7 µM and the TGI (SW-620; read-out: pTGI (converted)) was 25.1 µM. For the same compound, the GI50 (OVCAR-3) was 17.4 µM, the LC50 (OVCAR-3) was 66.1 µM and the TGI (OVCAR-3; read-out: pTGI (converted)) was 33.9 µM. The GI50 (MDA-MB-435) was 17.4 µM, the LC50 (MDA-MB-435) was 81.3 µM and the TGI (MDA-MB-435; read-out: pTGI (converted)) was 38 µM. For the same compound, the GI50 (LOX IMVI) was 3.31 µM, the LC50 (LOX IMVI) was 37.2 µM and the TGI (LOX IMVI; read-out: pTGI (converted)) was 11.5 µM. It also gave a GI50 (SK-MEL-28) of 16.2 µM, a CC50 (SK-MEL-28; [2]) of 69.2 µM and a TGI (SK-MEL-28; read-out: pTGI (converted)) of 33.1 µM. The GI50 (UACC-257) was 22.9 µM, the LC50 (UACC-257) was greater than 100 µM and the TGI (UACC-257; read-out: pTGI (converted)) was 55 µM. For the same compound, the GI50 (U-251) was 5.62 µM, the LC50 (U-251) was 63.1 µM and the TGI (U-251; read-out: pTGI (converted)) was 22.4 µM. For the same compound, the GI50 (ACHN) was 20 µM, the LC50 (ACHN) was greater than 100 µM and the TGI (ACHN; read-out: pTGI (converted)) was 46.8 µM. For the same compound, the GI50 (EKVX) was 14.5 µM, the LC50 (50% lethal concentration) (EKVX) was greater than 100 µM and the TGI (EKVX; read-out: pTGI (converted)) was 57.5 µM. It also gave a GI50 (CAKI-1) of 5.37 µM, an LC50 (CAKI-1) of 67.6 µM and a TGI (CAKI-1; read-out: pTGI (converted)) of 20 µM. The GI50 (RPMI-8226) was 3.09 µM, the LC50 (RPMI-8226) was greater than 100 µM and the TGI (RPMI-8226; read-out: pTGI (converted)) was 14.5 µM. For the same compound, the GI50 (HT-29) was 1.95 µM, the LC50 (concentration killing 50% of cells) (HT-29) was 23.4 µM and the TGI (HT-29; read-out: pTGI (converted)) was 5.01 µM. The GI50 (HCC 2998) was 15.8 µM, the LC50 (HCC 2998) was 85.1 µM and the TGI (HCC 2998; read-out: pTGI (converted)) was 37.2 µM. The GI50 (OVCAR-4) was 20.9 µM, the LC50 (OVCAR-4) was greater than 100 µM and the TGI (OVCAR-4; read-out: pTGI (converted)) was 83.2 µM. It also gave a GI50 (NCI-H522) of 17.8 µM, an LC50 (NCI-H522) of 66.1 µM and a TGI (NCI-H522; read-out: pTGI (converted)) of 33.9 µM. For the same compound, the GI50 (SK-MEL-2) was 15.8 µM, the LC50 (SK-MEL-2) was 81.3 µM and the TGI (SK-MEL-2; read-out: pTGI (converted)) was 35.5 µM. The GI50 (NCI-H226) was 22.9 µM, the LC50 (NCI-H226) was greater than 100 µM and the TGI (NCI-H226; read-out: pTGI (converted)) was 56.2 µM. It also gave a GI50 (UO-31) of 5.01 µM, an LC50 (UO-31) of 64.6 µM and a TGI (UO-31; read-out: pTGI (converted)) of 20 µM. The GI50 (A498) was 46.8 µM, the LC50 (A498) was greater than 100 µM and the TGI (A498; read-out: pTGI (converted)) was greater than 100 µM. The GI50 (COLO 205) was 3.63 µM, the LC50 (COLO 205) was 49 µM and the TGI (COLO 205; read-out: pTGI (converted)) was 11 µM. It also gave a GI50 (SF-268) of 14.8 µM, an LC50 (SF-268) of 81.3 µM and a TGI (SF-268; read-out: pTGI (converted)) of 34.7 µM. It also gave a GI50 (HL-60(TB)) of 13.8 µM, a CC50 (HL-60(TB); [2]) greater than 100 µM and a TGI (HL-60(TB); read-out: pTGI (converted)) of 57.5 µM. For the same compound, the GI50 (M14) was 13.8 µM, the LC50 (M14) was 56.2 µM and the TGI (M14; read-out: pTGI (converted)) was 27.5 µM. For the same compound, the GI50 (MOLT-4) was 5.01 µM, the LC50 (MOLT-4) was greater than 100 µM and the TGI (MOLT-4; read-out: pTGI (converted)) was 38.9 µM. For the same compound, the GI50 (NCI/ADR-RES) was 21.4 µM, the LC50 (NCI/ADR-RES) was greater than 100 µM and the TGI (NCI/ADR-RES; read-out: pTGI (converted)) was 51.3 µM. For the same compound, the GI50 (SF-539) was 4.17 µM, the LC50 (SF-539) was 57.5 µM and the TGI (SF-539; read-out: pTGI (converted)) was 17.4 µM. For the same compound, the GI50 (MDA-MB-468) was 11 µM, the LC50 (MDA-MB-468) was 72.4 µM and the TGI (MDA-MB-468; read-out: pTGI (converted)) was 28.2 µM.
